According to ChEMBL document CHEMBL4261557, “MAO inhibitory activity of bromo-2-phenylbenzofurans: synthesis, in vitro study, and docking calculations” (Medchemcomm, 2017):
pIC50: −log10 of the molar value.

Experiments:
[1] = system: SH-SY5Y; test: Cytotoxicity against human SH-SY5Y cells assessed as reduction in cell viability at 1 to 10 uM after 24 hrs by MTT assay; assay type: cell-based
Method in brief: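 SH-SY5Y neuroblastoma cells seeded at 1.106 mL–1, incubated overnight, then exposed 24 h to compound at 1 or 10 μM in 1% DMSO; 1% DMSO as negative control. MTT (5 mg ml–1 in PBS, 10%) added for 2 h at 37 °C, crystals dissolved in DMSO, absorbance 540 nm; viability = treated/control absorbance × 100. Mean ± S.E.M., ≥5 cultures.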

[2] = target: T1, Amine oxidase [flavin-containing] B (Homo sapiens, UniProt P27338); test: biochemical
T1 sequence (P27338 whole entry): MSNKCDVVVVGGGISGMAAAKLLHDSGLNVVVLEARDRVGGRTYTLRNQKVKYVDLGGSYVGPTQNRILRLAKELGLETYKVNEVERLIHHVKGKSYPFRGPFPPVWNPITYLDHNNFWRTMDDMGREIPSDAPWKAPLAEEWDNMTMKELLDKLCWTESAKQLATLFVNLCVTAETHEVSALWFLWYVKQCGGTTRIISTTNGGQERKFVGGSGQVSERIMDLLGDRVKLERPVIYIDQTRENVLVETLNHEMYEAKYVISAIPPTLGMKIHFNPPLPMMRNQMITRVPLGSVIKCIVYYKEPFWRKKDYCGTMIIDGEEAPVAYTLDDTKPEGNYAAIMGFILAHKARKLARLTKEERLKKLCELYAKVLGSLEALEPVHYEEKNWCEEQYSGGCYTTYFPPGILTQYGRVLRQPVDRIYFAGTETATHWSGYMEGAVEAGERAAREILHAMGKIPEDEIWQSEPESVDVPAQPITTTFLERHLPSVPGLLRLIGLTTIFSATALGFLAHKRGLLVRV

[3] = species on record: Homo sapiens; test: Selectivity index, ratio of IC50 for recombinant human MAO-A expressed in baculovirus infected insect cells to IC50 for recombinant human MAO-B expressed in baculovirus infected insect cells
Method in brief: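 Ratio of IC50 against hMAO-A to IC50 against hMAO-B, both measured by the Amplex Red/p-tyramine fluorimetric assay with recombinant enzymes from insect cells.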

[4] = target: T2, Amine oxidase [flavin-containing] A (Homo sapiens, UniProt P21397); test: (§1) Inhibition of recombinant human MAO-A expressed in baculovirus infected insect cells assessed as reduction in H2O2 production using p-tyramine as substrate pretreated for 15 mins followed by substrate addition and measured over 15 mins by Amplex red reagent based fluorimetric assay
T2 sequence (P21397 whole entry): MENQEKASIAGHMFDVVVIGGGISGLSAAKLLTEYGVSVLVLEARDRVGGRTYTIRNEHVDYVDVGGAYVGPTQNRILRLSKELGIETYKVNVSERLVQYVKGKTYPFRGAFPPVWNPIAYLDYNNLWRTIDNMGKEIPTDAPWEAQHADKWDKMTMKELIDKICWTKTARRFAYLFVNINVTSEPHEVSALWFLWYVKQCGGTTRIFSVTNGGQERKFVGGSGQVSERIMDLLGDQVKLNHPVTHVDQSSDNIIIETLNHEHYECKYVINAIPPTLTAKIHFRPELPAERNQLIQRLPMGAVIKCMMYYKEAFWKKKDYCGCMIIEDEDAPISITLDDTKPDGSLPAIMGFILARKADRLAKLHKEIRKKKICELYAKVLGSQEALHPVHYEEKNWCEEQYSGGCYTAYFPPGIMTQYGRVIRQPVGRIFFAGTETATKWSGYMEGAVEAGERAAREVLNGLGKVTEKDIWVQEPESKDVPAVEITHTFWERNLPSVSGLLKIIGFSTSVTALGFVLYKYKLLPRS

[5] = target: T2, Amine oxidase [flavin-containing] A; test: as §1, with “production at 100 uM” for “production”, “assay relative to control” for “assay”; conditions: 0.25 h
[6] = target: T1, Amine oxidase [flavin-containing] B; test: as §1, with “MAO-B” for “MAO-A”, “production at 100 uM” for “production”, “assay relative to control” for “assay”; conditions: 0.25 h
Method in brief: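 hMAO-B from baculovirus-infected BTI-TN-5B1-4 insect cells, 7.5 μg protein, matched to 165 pmol p-tyramine/min. Preincubated with inhibitor in 0.05 M phosphate buffer pH 7.4, 15 min at 37 °C. Started with 200 μM Amplex Red, 1 U mL–1 HRP, 1 mM p-tyramine (final). Fluorescence (ex 545/em 590 nm) over 15 min at 37 °C, minus no-enzyme background; percent inhibition at 100 μM.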

SMILES	pIC50 [2]	pIC50 [4]	inhibition at 100 µM [5] [%]	inhibition at 100 µM [6] [%]	Activity [1]	Ratio IC50 [3]
Cc1cccc2cc(-c3cccc(Br)c3)oc12	5.40	< 4.00	–	–	Non-Toxic	> 25.2
Cc1cccc2cc(-c3ccccc3Br)oc12	5.01	4.00	44.8	–	Non-Toxic	11.5
c1ccc(-c2cc3ccccc3o2)cc1	< 4.00	< 4.00	–	–	Non-Toxic	–
Cc1cccc2cc(-c3ccccc3)oc12	4.97	4.00	53.9	–	Non-Toxic	9.3
Brc1cccc(-c2cc3ccccc3o2)c1	5.93	4.00	51	–	Non-Toxic	85.5
Cc1ccc2oc(-c3ccc(Br)cc3)cc2c1	4.00	< 4.00	–	46.1	Non-Toxic	–

The next compounds have a higher pIC50 [2] than those just listed; values first:

pIC50 [2]	pIC50 [4]	inhibition at 100 µM [5] [%]	inhibition at 100 µM [6] [%]	SMILES	Activity [1]	Ratio IC50 [3]
6.06	< 4.00	–	–	Cc1ccc2oc(-c3ccccc3)cc2c1	Non-Toxic	> 114
6.47	< 4.00	–	–	Brc1ccc(-c2cc3ccccc3o2)cc1	Non-Toxic	> 294
6.70	4.96	–	–	Cc1ccc2oc(-c3ccccc3Br)cc2c1	Non-Toxic	55
5.95	5.09	–	–	Brc1ccccc1-c1cc2ccccc2o1	Non-Toxic	7.2
6.02	4.00	46.8	–	Cc1cccc2cc(-c3ccc(Br)cc3)oc12	Non-Toxic	95.2
6.60	< 4.00	–	–	Cc1ccc2oc(-c3cccc(Br)c3)cc2c1	Non-Toxic	> 400
